Assay results as given in ChEMBL document CHEMBL4354843, “Structure-Based Design of a Potent and Selective Covalent Inhibitor for SRC Kinase That Targets a P-Loop Cysteine” (J Med Chem, 2020).

Tests used:
[1] = biological target: Serine/threonine-protein kinase PAK 3 (Homo sapiens) (UniProt O75914); assay: Binding affinity to wild-type human full length PAK3 (M1 to R544 residues) expressed in bacterial expression system assessed as residual binding level at 1 uM by Kinomescan method relative to control
Outline: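 KinomeScan, an active site-directed competition binding panel of 468 kinases. The test compound was at 1 μM. The readout is remaining kinase binding as a percentage of the DMSO control. Scores above 35% were treated as weak binding and not listed.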

[2] = biological target: Mitogen-activated protein kinase kinase kinase 3 (Homo sapiens) (UniProt Q99759); assay: Binding affinity to wild-type human partial length MAP3K3 (E320 to Y626 residues) expressed in mammalian expression system assessed as residual binding level at 1 uM by Kinomescan method relative to control
[3] = tested on: Phosphatidylinositol 4,5-bisphosphate 3-kinase catalytic subunit alpha isoform (Homo sapiens), P42336 [E542K]; assay: Binding affinity to human partial length PIK3CA E542K mutant (R108 to N1068 residues) expressed in mammalian expression system assessed as residual binding level at 1 uM by Kinomescan method relative to control
Chain of Phosphatidylinositol 4,5-bisphosphate 3-kinase catalytic subunit alpha isoform (Homo sapiens), P42336 [E542K] (P42336 whole entry E542K, the tested form may be a part, canonical isoform): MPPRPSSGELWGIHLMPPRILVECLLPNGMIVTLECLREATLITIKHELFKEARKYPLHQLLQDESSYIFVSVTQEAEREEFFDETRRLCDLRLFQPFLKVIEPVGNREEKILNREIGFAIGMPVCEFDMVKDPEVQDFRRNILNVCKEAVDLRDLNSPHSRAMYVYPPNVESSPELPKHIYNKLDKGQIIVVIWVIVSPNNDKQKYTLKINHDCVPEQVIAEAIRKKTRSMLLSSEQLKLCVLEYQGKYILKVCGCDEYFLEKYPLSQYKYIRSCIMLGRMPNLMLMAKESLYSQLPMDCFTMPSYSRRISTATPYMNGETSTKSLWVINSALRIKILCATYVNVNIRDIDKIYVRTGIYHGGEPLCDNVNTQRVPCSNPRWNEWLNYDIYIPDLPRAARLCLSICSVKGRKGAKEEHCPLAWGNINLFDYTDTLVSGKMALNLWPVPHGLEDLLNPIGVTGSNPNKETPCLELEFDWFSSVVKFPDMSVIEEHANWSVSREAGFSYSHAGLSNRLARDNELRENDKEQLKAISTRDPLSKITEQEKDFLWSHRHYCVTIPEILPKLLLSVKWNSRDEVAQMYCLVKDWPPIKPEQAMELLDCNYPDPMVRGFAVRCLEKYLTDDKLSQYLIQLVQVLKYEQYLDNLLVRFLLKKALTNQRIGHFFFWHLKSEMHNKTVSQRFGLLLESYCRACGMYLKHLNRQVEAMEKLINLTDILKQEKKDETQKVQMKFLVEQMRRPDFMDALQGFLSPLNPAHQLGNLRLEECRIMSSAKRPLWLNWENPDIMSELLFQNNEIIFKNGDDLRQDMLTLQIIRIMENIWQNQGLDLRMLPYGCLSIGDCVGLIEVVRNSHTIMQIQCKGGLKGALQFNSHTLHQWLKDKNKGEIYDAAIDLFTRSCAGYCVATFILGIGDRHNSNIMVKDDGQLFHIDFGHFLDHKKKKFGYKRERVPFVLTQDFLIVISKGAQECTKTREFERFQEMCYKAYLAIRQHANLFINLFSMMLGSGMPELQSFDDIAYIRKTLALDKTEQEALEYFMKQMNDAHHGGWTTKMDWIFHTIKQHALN
Outline: (§1)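 KinomeScan active site-directed competition binding panel (468 kinases), compound tested at 1 μM. Result expressed as remaining kinase signal versus DMSO control (percent of control).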

[4] = biological target: Membrane-associated tyrosine- and threonine-specific cdc2-inhibitory kinase (Homo sapiens) (UniProt Q99640); assay: Binding affinity to wild-type human partial length PKMYT1 (A88 to G366 residues) expressed in bacterial expression system assessed as residual binding level at 1 uM by Kinomescan method relative to control
[5] = biological target: Ribosomal protein S6 kinase alpha-4 (Homo sapiens) (UniProt O75676); assay: Binding affinity to wild-type human partial length N-terminal RPS6KA4 kinase domain 1 expressed in bacterial expression system assessed as residual binding level at 1 uM by Kinomescan method relative to control
[6] = biological target: Cyclin-dependent kinase 17 (Homo sapiens) (UniProt Q00537); assay: Binding affinity to wild-type human full length PCTK2 (M1 to F523 residues) expressed in bacterial expression system assessed as residual binding level at 1 uM by Kinomescan method relative to control
Outline: (§2)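 Active-site-directed competition binding panel (KinomeScan) covering 468 kinases. Test agent was screened at 1 μM. The read-out is the remaining kinase signal expressed relative to a DMSO control. Scores above 35%, taken as weak binding, were not reported.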

[7] = biological target: Serine/threonine-protein kinase D1 (Homo sapiens) (UniProt Q15139); assay: Binding affinity to wild-type human partial length PRKD1 (G551 to E870 residues) expressed in bacterial expression system assessed as residual binding level at 1 uM by Kinomescan method relative to control
[8] = biological target: Homeodomain-interacting protein kinase 2 (Homo sapiens) (UniProt Q9H2X6); assay: Binding affinity to wild-type human partial length HIPK2 (M153 to S564 residues) expressed in mammalian expression system assessed as residual binding level at 1 uM by Kinomescan method relative to control
[9] = biological target: Mitogen-activated protein kinase kinase kinase 13 (Homo sapiens) (UniProt O43283); assay: Binding affinity to wild-type human full length LZK (M1 to W966 residues) expressed in mammalian expression system assessed as residual binding level at 1 uM by Kinomescan method relative to control; outline: as §2
Chain of Mitogen-activated protein kinase kinase kinase 13 (Homo sapiens) (O43283 whole entry, the tested form may be a part): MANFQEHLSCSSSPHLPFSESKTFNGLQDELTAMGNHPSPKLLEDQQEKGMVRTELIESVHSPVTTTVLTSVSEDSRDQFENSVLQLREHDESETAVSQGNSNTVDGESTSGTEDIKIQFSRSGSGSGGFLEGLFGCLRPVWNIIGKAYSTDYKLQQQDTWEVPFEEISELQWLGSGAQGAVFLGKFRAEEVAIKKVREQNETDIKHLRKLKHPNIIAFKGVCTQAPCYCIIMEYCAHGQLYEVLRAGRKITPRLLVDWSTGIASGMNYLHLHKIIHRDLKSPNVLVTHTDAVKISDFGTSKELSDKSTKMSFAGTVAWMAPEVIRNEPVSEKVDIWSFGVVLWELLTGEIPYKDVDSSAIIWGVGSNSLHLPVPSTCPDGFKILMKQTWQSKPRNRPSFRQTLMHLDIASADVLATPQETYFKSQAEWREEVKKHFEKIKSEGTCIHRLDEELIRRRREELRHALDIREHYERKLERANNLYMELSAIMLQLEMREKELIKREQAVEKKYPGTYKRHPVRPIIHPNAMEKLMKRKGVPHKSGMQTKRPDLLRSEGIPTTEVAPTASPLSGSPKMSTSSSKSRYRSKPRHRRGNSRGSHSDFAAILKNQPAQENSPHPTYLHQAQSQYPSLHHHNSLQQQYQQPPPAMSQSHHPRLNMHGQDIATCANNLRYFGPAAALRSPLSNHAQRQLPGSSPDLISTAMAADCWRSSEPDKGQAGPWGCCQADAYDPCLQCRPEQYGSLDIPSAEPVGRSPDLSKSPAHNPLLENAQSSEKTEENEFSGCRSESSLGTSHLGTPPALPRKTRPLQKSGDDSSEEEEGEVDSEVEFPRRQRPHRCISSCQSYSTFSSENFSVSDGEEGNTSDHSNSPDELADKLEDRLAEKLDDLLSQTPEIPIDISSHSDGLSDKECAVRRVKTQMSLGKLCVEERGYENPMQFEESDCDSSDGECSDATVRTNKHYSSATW

[10] = tested on: Proto-oncogene tyrosine-protein kinase receptor Ret (Homo sapiens), P07949 [V804L]; assay: Binding affinity to human partial length RET V804L mutant (E713 to D1014 residues) expressed in bacterial expression system assessed as residual binding level at 1 uM by Kinomescan method relative to control; outline: as §1
[11] = biological target: Ephrin type-B receptor 6 (Homo sapiens) (UniProt O15197); assay: Binding affinity to wild-type human partial length EPHB6 (Q634 to P948 residues) expressed in mammalian expression system assessed as residual binding level at 1 uM by Kinomescan method relative to control
Outline: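 Active-site-directed competition binding panel of 468 kinases (KinomeScan), compound at 1 μM. The read-out is kinase remaining bound, given as a percentage of the DMSO control. […]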

[12] = biological target: Serine/threonine-protein kinase DCLK1 (Homo sapiens) (UniProt O15075); assay: Binding affinity to wild-type human partial length DCAMKL1 (L270 to A662 residues) expressed in mammalian expression system assessed as residual binding level at 1 uM by Kinomescan method relative to control
[13] = biological target: TGF-beta receptor type-2 (Homo sapiens) (UniProt P37173); assay: Binding affinity to wild-type human partial length TGFBR2 (I218 to K567 residues) expressed in bacterial expression system assessed as residual binding level at 1 uM by Kinomescan method relative to control
Chain of TGF-beta receptor type-2 (Homo sapiens) (P37173 whole entry, the tested form may be a part): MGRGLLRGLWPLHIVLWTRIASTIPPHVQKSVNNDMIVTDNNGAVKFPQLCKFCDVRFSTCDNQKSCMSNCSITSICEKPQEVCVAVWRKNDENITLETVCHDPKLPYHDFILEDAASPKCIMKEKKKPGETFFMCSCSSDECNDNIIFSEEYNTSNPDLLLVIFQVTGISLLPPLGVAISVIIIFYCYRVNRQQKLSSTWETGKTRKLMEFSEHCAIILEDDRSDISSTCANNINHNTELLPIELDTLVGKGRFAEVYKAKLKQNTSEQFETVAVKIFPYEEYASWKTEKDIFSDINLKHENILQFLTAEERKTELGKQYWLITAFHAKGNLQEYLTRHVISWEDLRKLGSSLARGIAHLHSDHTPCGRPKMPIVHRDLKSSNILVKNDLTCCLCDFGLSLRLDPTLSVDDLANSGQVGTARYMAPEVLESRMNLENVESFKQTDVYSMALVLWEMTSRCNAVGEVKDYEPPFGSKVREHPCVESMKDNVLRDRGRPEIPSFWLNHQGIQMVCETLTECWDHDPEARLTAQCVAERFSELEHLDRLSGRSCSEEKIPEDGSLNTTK

[14] = biological target: Myosin-IIIb (Homo sapiens) (UniProt Q8WXR4); assay: Binding affinity to wild-type human partial length MYO3B (M1 to D357 residues) expressed in bacterial expression system assessed as residual binding level at 1 uM by Kinomescan method relative to control
[15] = biological target: MAP kinase-interacting serine/threonine-protein kinase 1 (Homo sapiens) (UniProt Q9BUB5); assay: Binding affinity to wild-type human full length MKNK1 (M1 to L424 residues) expressed in mammalian expression system assessed as residual binding level at 1 uM by Kinomescan method relative to control; outline: as §2
[16] = biological target: Tyrosine-protein kinase TXK (Homo sapiens) (UniProt P42681); assay: Binding affinity to wild-type human partial length TXK (L238 to W527 residues) expressed in bacterial expression system assessed as residual binding level at 1 uM by Kinomescan method relative to control
Outline: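 Active site-directed competition binding panel (KinomeScan, 468 kinases). Test compound at 1 μM. Read-out is kinase binding remaining versus DMSO control, expressed as percent of control. Scores above 35% are treated as weak binding.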

[17] = biological target: Serine/threonine-protein kinase 3 (Homo sapiens) (UniProt Q13188); assay: Binding affinity to wild-type human partial length MST2 (D17 to E318 residues) expressed in bacterial expression system assessed as residual binding level at 1 uM by Kinomescan method relative to control
[18] = biological target: Receptor-type tyrosine-protein kinase FLT3 (Homo sapiens) (UniProt P36888); assay: Binding affinity to wild-type human partial length autoinhibited FLT3 (H564 to Y969 residues) expressed in mammalian expression system assessed as residual binding level at 1 uM by Kinomescan method relative to control
Chain of Receptor-type tyrosine-protein kinase FLT3 (Homo sapiens) (P36888 whole entry, the tested form may be a part): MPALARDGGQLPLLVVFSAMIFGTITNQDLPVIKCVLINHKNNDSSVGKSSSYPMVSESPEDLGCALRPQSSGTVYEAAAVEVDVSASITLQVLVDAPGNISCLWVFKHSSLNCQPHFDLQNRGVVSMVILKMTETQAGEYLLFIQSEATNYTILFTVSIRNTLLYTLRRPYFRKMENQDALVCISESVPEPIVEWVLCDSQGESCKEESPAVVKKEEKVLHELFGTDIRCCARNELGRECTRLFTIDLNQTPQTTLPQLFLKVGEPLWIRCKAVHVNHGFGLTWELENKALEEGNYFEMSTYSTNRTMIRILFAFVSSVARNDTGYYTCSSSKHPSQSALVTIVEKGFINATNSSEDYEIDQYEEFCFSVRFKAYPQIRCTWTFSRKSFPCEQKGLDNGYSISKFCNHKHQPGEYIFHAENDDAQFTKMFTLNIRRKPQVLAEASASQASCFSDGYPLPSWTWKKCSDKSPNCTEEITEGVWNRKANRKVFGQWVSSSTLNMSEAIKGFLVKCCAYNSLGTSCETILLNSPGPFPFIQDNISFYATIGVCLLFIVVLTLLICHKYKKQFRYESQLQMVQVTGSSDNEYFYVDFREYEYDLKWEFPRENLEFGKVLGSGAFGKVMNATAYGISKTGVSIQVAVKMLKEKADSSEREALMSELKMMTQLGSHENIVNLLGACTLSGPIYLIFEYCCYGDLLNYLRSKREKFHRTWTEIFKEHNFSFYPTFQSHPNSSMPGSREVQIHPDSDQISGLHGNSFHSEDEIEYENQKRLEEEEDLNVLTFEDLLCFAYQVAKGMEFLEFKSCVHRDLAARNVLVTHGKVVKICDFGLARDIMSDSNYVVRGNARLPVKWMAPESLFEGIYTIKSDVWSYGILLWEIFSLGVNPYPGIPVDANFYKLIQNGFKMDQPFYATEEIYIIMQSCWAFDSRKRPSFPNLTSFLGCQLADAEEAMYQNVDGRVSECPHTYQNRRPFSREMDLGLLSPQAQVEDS

[19] = biological target: Serine/threonine-protein kinase Nek1 (Homo sapiens) (UniProt Q96PY6); assay: Binding affinity to wild-type human partial length NEK1 (M1 to K278 residues) expressed in bacterial expression system assessed as residual binding level at 1 uM by Kinomescan method relative to control
Chain of Serine/threonine-protein kinase Nek1 (Homo sapiens) (Q96PY6 whole entry, the tested form may be a part): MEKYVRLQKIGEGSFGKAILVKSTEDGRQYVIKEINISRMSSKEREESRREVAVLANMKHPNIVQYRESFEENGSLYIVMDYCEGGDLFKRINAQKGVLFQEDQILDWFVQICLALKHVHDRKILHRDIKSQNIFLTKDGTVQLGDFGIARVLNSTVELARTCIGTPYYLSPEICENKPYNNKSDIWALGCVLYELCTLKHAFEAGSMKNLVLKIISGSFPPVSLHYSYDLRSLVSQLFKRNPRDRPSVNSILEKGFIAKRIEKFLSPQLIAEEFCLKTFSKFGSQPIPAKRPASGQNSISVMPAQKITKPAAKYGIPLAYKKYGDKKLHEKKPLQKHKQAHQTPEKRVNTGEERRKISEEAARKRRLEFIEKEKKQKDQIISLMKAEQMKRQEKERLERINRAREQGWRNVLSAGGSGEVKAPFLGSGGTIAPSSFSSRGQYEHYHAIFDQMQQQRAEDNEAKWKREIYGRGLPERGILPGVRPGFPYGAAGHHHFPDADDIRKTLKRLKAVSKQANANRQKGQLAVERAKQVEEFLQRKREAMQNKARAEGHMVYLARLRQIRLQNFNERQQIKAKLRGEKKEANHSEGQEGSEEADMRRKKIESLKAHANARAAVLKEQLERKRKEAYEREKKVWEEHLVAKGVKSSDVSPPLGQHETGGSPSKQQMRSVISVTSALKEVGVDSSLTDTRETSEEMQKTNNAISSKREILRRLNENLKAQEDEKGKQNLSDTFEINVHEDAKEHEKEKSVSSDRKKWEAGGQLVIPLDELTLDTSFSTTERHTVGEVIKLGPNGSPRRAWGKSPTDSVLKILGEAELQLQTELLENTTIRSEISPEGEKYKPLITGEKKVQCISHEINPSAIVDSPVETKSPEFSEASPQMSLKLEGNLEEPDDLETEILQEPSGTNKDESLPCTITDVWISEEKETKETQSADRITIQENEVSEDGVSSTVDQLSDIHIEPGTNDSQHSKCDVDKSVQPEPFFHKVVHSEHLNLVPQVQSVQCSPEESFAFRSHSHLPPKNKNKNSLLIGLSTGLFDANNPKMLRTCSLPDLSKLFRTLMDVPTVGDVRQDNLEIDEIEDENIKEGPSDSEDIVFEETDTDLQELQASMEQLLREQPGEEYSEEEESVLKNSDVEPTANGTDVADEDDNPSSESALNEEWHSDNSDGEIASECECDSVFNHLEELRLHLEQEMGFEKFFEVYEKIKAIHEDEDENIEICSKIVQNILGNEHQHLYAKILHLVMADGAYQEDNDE

[20] = biological target: cAMP-dependent protein kinase catalytic subunit beta (Homo sapiens) (UniProt P22694); assay: Binding affinity to wild-type human full length PKAC-beta (M1 to F351 residues) expressed in bacterial expression system assessed as residual binding level at 1 uM by Kinomescan method relative to control; outline: as §2
[21] = biological target: Ephrin type-B receptor 1 (Homo sapiens) (UniProt P54762); assay: Binding affinity to wild-type human partial length EPHB1 (P589 to T911 residues) expressed in bacterial expression system assessed as residual binding level at 1 uM by Kinomescan method relative to control

Measured: Activity

C=CC(=O)Nc1ccccc1Nc1nc(Nc2ccc(N3CCN(C)CC3)cc2)ncc1C(=O)Nc1c(C)cccc1Cl
76%: [1]
92%: [15]
6%: [11]
91%: [9] | [14]
66%: [21]
17%: [16]
100%: all other assays above
